Test results from ChEMBL document CHEMBL4033733, “Enterovirus inhibitory activity of C-8-tert-butyl substituted 4-aryl-6,7,8,9-tetrahydrobenzo[4,5]thieno[3,2-e][1,2,4]triazolo[4,3-a]pyrimidin-5(4H)-ones” (Bioorg Med Chem Lett, 2017).

Assays:
Poliovirus 3 = assay: Antiviral activity against human poliovirus 3 infected in human HeLa cells assessed as reduction in virus-induced cytopathicity incubated for 3 days by MTT assay; type: functional, cell-based; conditions: Enterovirus C, 72 h
How it was run: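 Cytopathic-effect reduction assay in HeLa cells infected with coxsackievirus B1, B3 or poliovirus 3, with pleconaril as reference. EC50 is the concentration that improves viability of infected HeLa cells by 50%. CC50 is the concentration that reduces viability of uninfected HeLa cells by 50%. SI is CC50/EC50.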

rhinovirus B14 = assay: Antiviral activity against human rhinovirus 14 infected in human H1HeLa cells assessed as reduction in virus-induced cytopathicity incubated for 3 days by MTT assay; type: functional, cell-based; conditions: Rhinovirus B, H1-HeLa, 72 h
How it was run: (§1)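 H1 HeLa cells infected with rhinovirus (14, 21 or 71); EC50 is the concentration restoring 50% viability of the infected cells. Pleconaril served as reference.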

[1] = Cytotoxicity in human H1HeLa cells assessed as reduction in cell viability incubated for 3 days by MTT assay; type: cell-based, H1-HeLa
How it was run: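 Uninfected H1 HeLa cells; CC50 is the concentration lowering cell viability by 50%.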

rhinovirus A21 = assay: Antiviral activity against human rhinovirus 21 infected in human H1HeLa cells assessed as reduction in virus-induced cytopathicity incubated for 3 days by MTT assay; type: functional, cell-based; conditions: Rhinovirus A, H1-HeLa, 72 h; how it was run: as §1
Coxsackievirus B3 = assay: Antiviral activity against human coxsackievirus B3 infected in human HeLa cells assessed as reduction in virus-induced cytopathicity incubated for 3 days by MTT assay; type: functional, cell-based; conditions: Enterovirus B, 72 h
How it was run: (§2)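 HeLa cells infected with enterovirus (coxsackievirus B1 or B3); protection from virus-induced cytopathic effect measured. EC50 is the concentration restoring 50% viability of the infected cells. Pleconaril served as reference.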

Coxsackievirus B1 = assay: Antiviral activity against human coxsackievirus B1 infected in human HeLa cells assessed as reduction in virus-induced cytopathicity incubated for 3 days by MTT assay; type: functional, cell-based; conditions: Enterovirus B, 72 h; how it was run: as §2
[2] = Antiviral activity against human rhinovirus 71 infected in human H1HeLa cells assessed as reduction in virus-induced cytopathicity incubated for 3 days by MTT assay; type: functional, cell-based, Human rhinovirus A71; conditions: Rhinovirus A, H1-HeLa, 72 h; how it was run: as §1
[3] = Cytotoxicity in human HeLa cells assessed as reduction in cell viability incubated for 3 days by MTT assay; type: cell-based
How it was run: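 Uninfected HeLa cells; CC50 is the concentration lowering cell viability by 50%.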

Liver [4] = assay: Stability in rat liver microsomes assessed as compound remaining by mass spectrometry; type: ADME, microsome
How it was run: (§3)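 Phase I metabolic stability in human or rat liver microsomes, with buspirone as reference. Parent compound remaining was quantified by quantitative mass spectrometry and expressed as a percentage.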

Liver [5] = assay: Stability in human liver microsomes assessed as compound remaining by mass spectrometry; type: ADME, microsome; how it was run: as §3

CCCC1CCc2c(sc3c2c(=O)n(-c2ccccc2)c2nncn32)C1 (stereo not given) gave an EC50 (Poliovirus 3) of 20 µM, an EC50 (rhinovirus B14) of 18.1 µM and a CC50 at 72 h [1] of 31.7 µM. It also gave an EC50 (rhinovirus A21) of over 31.7 µM, an EC50 (Coxsackievirus B3) of over 41 µM and an EC50 (Coxsackievirus B1) of over 41 µM. The EC50 [2] was 14 µM and the CC50 at 72 h [3] was 41 µM.

Cc1ccc(-c2ccc(-n3c(=O)c4c5c(sc4n4cnnc34)CC(C(C)(C)C)CC5)cc2)cc1 (stereo not given) showed an EC50 (Poliovirus 3) of 47 µM, an EC50 (rhinovirus B14) of over 16.9 µM and a CC50 at 72 h [1] of 16.9 µM. The EC50 (rhinovirus A21) was over 16.9 µM, the EC50 (Coxsackievirus B3) was 46.8 µM and the EC50 (Coxsackievirus B1) was 55.4 µM. For the same compound, the EC50 [2] was over 16.9 µM and the CC50 at 72 h [3] was over 100 µM.

In the case of CC(C)(C)C1CCc2c(sc3c2c(=O)n(-c2ccc(Cl)cc2)c2nncn32)C1 (stereo not given), the EC50 (Poliovirus 3) is reported as 8.35 µM, the EC50 (rhinovirus B14) is reported as 3.7 µM and the CC50 at 72 h [1] is reported as 18.8 µM. It also gave an EC50 (rhinovirus A21) of over 18.8 µM, an EC50 (Coxsackievirus B3) of over 36.5 µM and an EC50 (Coxsackievirus B1) of over 36.5 µM. The EC50 [2] was 3.8 µM and the CC50 at 72 h [3] was 36.5 µM.

O=c1c2c3c(sc2n2cnnc2n1-c1ccccc1)CCCC3 showed an EC50 (Poliovirus 3) of over 100 µM, an EC50 (rhinovirus B14) of over 100 µM and a CC50 at 72 h [1] of over 100 µM. The EC50 (rhinovirus A21) was over 100 µM, the EC50 (Coxsackievirus B3) was over 100 µM and the EC50 (Coxsackievirus B1) was over 100 µM. The EC50 [2] was over 100 µM and the CC50 at 72 h [3] was over 100 µM.

Compound COc1ccc(-n2c(=O)c3c4c(sc3n3cnnc23)CC(C(C)(C)C)CC4)cc1 (stereo not given) has an EC50 (Poliovirus 3) of 3.63 µM, an EC50 (rhinovirus B14) of 1.9 µM and a CC50 at 72 h [1] of 21.9 µM. It also gave an EC50 (rhinovirus A21) of 2.6 µM, an EC50 (Coxsackievirus B3) of over 39.1 µM and an EC50 (Coxsackievirus B1) of over 39.1 µM. For the same compound, the EC50 [2] was 1.8 µM and the CC50 at 72 h [3] was 39.1 µM.

Compound O=c1c2c3c(sc2n2cnnc2n1-c1ccccc1)CC(c1ccccc1)CC3 (stereo not given) has an EC50 (Poliovirus 3) of over 27.5 µM, an EC50 (rhinovirus B14) of 19.4 µM and a CC50 at 72 h [1] of 27.6 µM. The EC50 (rhinovirus A21) was over 27.6 µM, the EC50 (Coxsackievirus B3) was over 27.5 µM and the EC50 (Coxsackievirus B1) was over 27.5 µM. The EC50 [2] was over 27.6 µM and the CC50 at 72 h [3] was 27.5 µM.

With CC1CCc2c(sc3c2c(=O)n(-c2ccccc2)c2nncn32)C1 (stereo not given) the EC50 (Poliovirus 3) was over 79 µM, the EC50 (rhinovirus B14) was 16.4 µM and the CC50 at 72 h [1] was 69 µM. For the same compound, the EC50 (rhinovirus A21) was over 69 µM, the EC50 (Coxsackievirus B3) was over 79 µM and the EC50 (Coxsackievirus B1) was over 79 µM. For the same compound, the EC50 [2] was over 69 µM and the CC50 at 72 h [3] was 79 µM.

CC(C)(C)C1CCc2c(sc3c2c(=O)n(-c2ccccc2)c2nnc(N)n32)C1 (stereo not given) showed an EC50 (Poliovirus 3) of over 45.9 µM, an EC50 (rhinovirus B14) of 8.2 µM and a CC50 at 72 h [1] of 35.4 µM. The EC50 (rhinovirus A21) was over 35.4 µM, the EC50 (Coxsackievirus B3) was over 45.9 µM and the EC50 (Coxsackievirus B1) was over 45.9 µM. It also gave an EC50 [2] of 12.8 µM and a CC50 at 72 h [3] of 45.9 µM.

Cc1ccc(-n2c(=O)c3c4c(sc3n3cnnc23)CC(C(C)(C)C)CC4)cc1 (stereo not given) gave an EC50 (Poliovirus 3) of 1.94 µM, an EC50 (rhinovirus B14) of 1.8 µM and a CC50 at 72 h [1] of 11.1 µM. For the same compound, the EC50 (rhinovirus A21) was 2.4 µM, the EC50 (Coxsackievirus B3) was 12.9 µM and the EC50 (Coxsackievirus B1) was 14.3 µM. It also gave an EC50 [2] of 1.8 µM and a CC50 at 72 h [3] of 32.8 µM.

CC1(C)Cc2c(sc3c2c(=O)n(-c2ccccc2)c2nncn32)C(C)(C)C1 showed an EC50 (Poliovirus 3) of over 9.09 µM, an EC50 (rhinovirus B14) of over 9.6 µM and a CC50 at 72 h [1] of 9.6 µM. For the same compound, the EC50 (rhinovirus A21) was over 9.6 µM, the EC50 (Coxsackievirus B3) was over 9.09 µM and the EC50 (Coxsackievirus B1) was over 9.09 µM. For the same compound, the EC50 [2] was over 9.6 µM and the CC50 at 72 h [3] was 9.09 µM.

Compound O=C1CC2(CCCC2)CC(=O)N1CCCCN1CCN(c2ncccn2)CC1 [BUSPIRONE] has a Stability (Liver [4]) of 0.119% and a Stability (Liver [5]) of 3.52%.

For Cc1cc(CCCOc2c(C)cc(-c3noc(C(F)(F)F)n3)cc2C)on1 [PLECONARIL], the EC50 (Poliovirus 3) was 0.51 µM, the EC50 (rhinovirus B14) was 0.31 µM and the CC50 at 72 h [1] was 53.5 µM. The EC50 (rhinovirus A21) was 0.083 µM, the EC50 (Coxsackievirus B3) was over 42.8 µM and the EC50 (Coxsackievirus B1) was 0.13 µM. It also gave an EC50 [2] of 0.013 µM and a CC50 at 72 h [3] of 42.8 µM.
